Rows were chosen to be rich in hits. Some 1.6% of all compounds tested hit in one or more screens of this group.
TbMetRS inhib: Trypanosoma brucei MetRS inhibition; inhibition, % at 11.9 µM; AID 624268; purified T. brucei MetRS, ATP depletion, Kinase-Glo luminescence; hit rate 0.4% among 360,000;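 active = inhibition above a per-plate cutoff of the control wells' mean inhibition plus 3 SD, cut at about 5.5% in these data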;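 note: 0% = DMSO wells median and 100% = median of wells with control inhibitor compound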
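assay system = parasite MetRS enzyme | timing = 15 min preincubation, 2 h reaction, all 25 °C | evaluation = percent inhibition relative to median high and low control wells | medium = HEPES buffer containing pyrophosphatase, BSA, spermine, DTT | compound = single dose, 11.9 µM final nominal, 0.9% final DMSO | detection = Kinase-Glo luminescence, ATP depletion format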
MT1-MMP act inh: blocks activation of human MT1-MMP; P50281; HT1080 RFP-PRO-GFP cells, GFP/RFP ratio fluorescence, overnight; percent of plate control window, DMSO zero; GFP/RFP ratio change, % at 20 µM; hit rate 0.061% among 360,000;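 active = GFP/RFP ratio change of at least 30% with cell ATP level not reduced by more than half and red fluorescence within 50% of control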
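system = RFP-PRO-GFP reporter HT1080 cells | dosing = 20 µM single dose, 1% DMSO | timing = overnight cell settling, then overnight compound exposure, 37 °C, 5% CO2 | read-out basis = GFP/RFP fluorescence ratio | controls = DMSO and RFP-L50D-GFP cell wells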
SKN-1 block: blocks SKN-1 activity in C. elegans; C. elegans VP596 Pgst-4::GFP/RFP ratio, acrylamide-induced, 24 h; inhibition, % at 21.8 µM; hit rate 0.49% among 360,000; AID 624304;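 active = interference check ratio from 0.5 to 1.5 plus GFP to RFP signal ratio inhibition reaching or exceeding a fixed threshold, cut at about 30% in these data, passing the limit was not always enough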
Arr AP2 block: human beta-arrestin and AP2 interaction inhibition. hit rate 0.31% among 340,000. inhibition, % at 10 µM. FITC-arrestin peptide / GST-AP2 beads, flow cytometry; AP2 beta2 appendage carries R879A mutation. AID 504490;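 active = inhibition above a set limit, near 3 SD of compounds lacking own fluorescence, cut at about 54% in these data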;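 note: plate controls were DMSO wells for no effect and 5 µM unlabelled arrestin peptide for full effect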
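System: GST-AP2 R879A glutathione beads. Medium: PBS with 0.05% Tween 20 and 0.1% BSA. Also added: FITC-arrestin peptide, 50 nM. Incubation: 12 min plus 1 h, RT. Measured by: high-throughput flow cytometry of beads, ex 488, em 535 nm. Evaluation: percent drop in bead-associated FITC signal.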
Rin1 Abl inh: blocks binding of human Rin1 to Abl. hit rate 0.4% among 360,000. TR-FRET Rin1/Abl binding, biochemical. inhibition, % at 7.35 µM; in the data active = inhibition above about 5%, passing the limit was not always enough
Target sequence (P00519 whole entry, looked up): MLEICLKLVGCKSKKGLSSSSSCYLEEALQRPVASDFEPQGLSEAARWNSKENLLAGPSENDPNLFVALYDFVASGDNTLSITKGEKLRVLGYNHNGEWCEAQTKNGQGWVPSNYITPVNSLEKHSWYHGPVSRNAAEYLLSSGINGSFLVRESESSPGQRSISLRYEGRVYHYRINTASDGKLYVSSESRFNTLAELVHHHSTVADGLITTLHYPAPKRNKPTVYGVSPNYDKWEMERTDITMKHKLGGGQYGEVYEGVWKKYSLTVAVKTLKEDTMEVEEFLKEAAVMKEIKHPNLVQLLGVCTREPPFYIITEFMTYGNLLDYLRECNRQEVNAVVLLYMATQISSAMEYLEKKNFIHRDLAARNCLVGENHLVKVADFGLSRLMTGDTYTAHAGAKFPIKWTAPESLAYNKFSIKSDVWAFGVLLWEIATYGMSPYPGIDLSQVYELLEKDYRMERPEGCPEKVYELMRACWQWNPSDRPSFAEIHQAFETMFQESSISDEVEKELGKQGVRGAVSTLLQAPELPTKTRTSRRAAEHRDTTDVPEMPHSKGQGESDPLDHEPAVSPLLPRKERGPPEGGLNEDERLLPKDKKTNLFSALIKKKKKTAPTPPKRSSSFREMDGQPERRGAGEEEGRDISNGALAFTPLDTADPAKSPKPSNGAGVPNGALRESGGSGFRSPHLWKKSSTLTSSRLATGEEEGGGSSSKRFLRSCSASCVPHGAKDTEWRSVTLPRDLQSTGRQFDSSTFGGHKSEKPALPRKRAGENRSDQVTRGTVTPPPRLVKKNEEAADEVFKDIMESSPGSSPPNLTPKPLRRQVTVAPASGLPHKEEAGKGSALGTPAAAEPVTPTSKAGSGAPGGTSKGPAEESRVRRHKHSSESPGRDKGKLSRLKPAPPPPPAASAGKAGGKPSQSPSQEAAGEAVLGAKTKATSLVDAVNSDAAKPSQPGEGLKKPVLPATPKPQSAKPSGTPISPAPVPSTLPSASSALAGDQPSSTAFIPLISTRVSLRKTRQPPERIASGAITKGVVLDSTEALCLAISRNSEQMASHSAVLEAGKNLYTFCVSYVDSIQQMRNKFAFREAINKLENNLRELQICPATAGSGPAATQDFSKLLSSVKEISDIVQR
Target sequence (Q13671 whole entry, looked up): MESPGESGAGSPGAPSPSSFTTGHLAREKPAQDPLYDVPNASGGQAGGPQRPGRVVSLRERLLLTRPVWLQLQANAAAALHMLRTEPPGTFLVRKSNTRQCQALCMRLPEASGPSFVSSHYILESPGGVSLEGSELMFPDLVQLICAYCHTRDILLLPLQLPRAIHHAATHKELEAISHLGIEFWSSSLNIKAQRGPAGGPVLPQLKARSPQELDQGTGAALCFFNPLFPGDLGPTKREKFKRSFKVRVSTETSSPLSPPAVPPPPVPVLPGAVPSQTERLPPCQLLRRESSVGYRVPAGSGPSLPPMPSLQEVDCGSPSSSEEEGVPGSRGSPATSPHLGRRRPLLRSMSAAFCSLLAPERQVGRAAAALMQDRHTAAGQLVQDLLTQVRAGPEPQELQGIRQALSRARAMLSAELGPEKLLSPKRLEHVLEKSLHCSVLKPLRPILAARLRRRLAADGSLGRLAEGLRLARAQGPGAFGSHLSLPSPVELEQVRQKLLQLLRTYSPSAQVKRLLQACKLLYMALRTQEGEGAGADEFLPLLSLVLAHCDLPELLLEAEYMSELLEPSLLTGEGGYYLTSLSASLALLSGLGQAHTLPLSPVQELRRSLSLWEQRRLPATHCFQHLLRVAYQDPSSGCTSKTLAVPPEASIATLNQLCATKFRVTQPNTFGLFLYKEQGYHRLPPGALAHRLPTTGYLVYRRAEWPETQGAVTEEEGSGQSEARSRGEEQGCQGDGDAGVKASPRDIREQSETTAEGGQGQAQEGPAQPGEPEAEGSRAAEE
Tb MetRS conf: confirmation of Trypanosoma brucei MetRS inhibitors | hit rate 93% among 1,400 | inhibition, % at 11.9 µM | shares compounds with TbMetRS inhib | T. brucei MetRS enzyme, luminescence (ATP depletion); in the data active = inhibition above about 7%
Jurkat tox: counter-screen for T. brucei MetRS inhibitors: Jurkat cell cytotoxicity; hit rate 12% among 1,400; shares compounds with TbMetRS inhib; Jurkat cells viability, ATP luminescence; inhibition, % at 8.3 µM; in the data active = inhibition above about 15%;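 note: 0% = vehicle and 100% = reference inhibitor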
Tb MetRS inh FP: orthogonal test for Trypanosoma brucei MetRS inhibitors | shares compounds with TbMetRS inhib | purified T. brucei MetRS, fluorescence polarization | inhibition, % at 11.9 µM | hit rate 44% among 1,400 | AID 651607; in the data active = inhibition above about 17%;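 note: 0% = vehicle wells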
* marks the source's active call; other numbers are inactive results; . = no result shown.

SMILES | TbMetRS inhib | MT1-MMP act inh | SKN-1 block | Arr AP2 block | Rin1 Abl inh | Tb MetRS conf | Jurkat tox | Tb MetRS inh FP
CC(C)c1cc(Cn2c3ccccc3c(=O)n2C(C)Cn2cc(COc3ccccc3)nn2)on1 (stereo not given) | 0 | 0 | 4 | . | . | . | . | .
NS(=O)(=O)c1ccc(NC(=O)c2c(F)cccc2Cl)cc1 | 7.9* | 1 | 5 | 25 | -3 | 4 | -4 | 1
CCOC(=O)[C@]12CCCC=C1N(Cc1ccc3c(c1)OCO3)C(=O)[C@H](CC(=O)NCc1cccc(C(F)(F)F)c1)C2 | 0 | 8 | 6 | . | . | . | . | .
COc1c(Cl)cc(Cl)cc1CNc1ccc(S(N)(=O)=O)cc1 | 16* | 0 | 2 | -10 | 1 | 25* | 17* | 12
O=C(Nc1ccc(C(=O)N2CCCCC2)cc1)C1CC1 | 0 | 2 | 4 | -15 | -2 | . | . | .
O=C(CSc1ccc(-c2nc3ccccc3[nH]2)cn1)Nc1ccc(S(=O)(=O)NC2CC2)cc1 | 64* | 10 | 8 | 8 | 0 | 69* | 9 | 75*
Cc1ccccc1Oc1ccc2c(c1)[C@@H]1C[C@H](N(C)C(=O)c3ccco3)[C@H]([C@H](C)O)C(=O)N1CC2 | -1 | 0 | -5 | . | -1 | . | . | .
O=C(CSc1nnc2c(n1)[nH]c1ccccc12)NCc1ccccc1F | 6.5* | 3 | -4 | -8 | 3 | 44* | 5 | 27*
C[C@H]1CN([C@@H](C)CO)C(=O)Cc2cc(NC(=O)Nc3ccccc3)ccc2O[C@H]1CN(C)Cc1ccccc1 | 9.5* | 2 | -2 | 24 | 4 | 31* | 4 | 20*
CCN(CC)S(=O)(=O)c1cc(NC(=O)C2=COCCO2)ccc1Cl | -1 | 1 | -13 | 33 | -2 | . | . | .
COc1ccc(-c2ccc(CN3C(C)C(=O)N(Cc4cn(CCC5OCCO5)nn4)CCS3(=O)=O)cc2)cc1 (stereo not given) | -1 | -13 | 15 | . | 0 | . | . | .
OC(c1ccc(Cl)c(F)c1)c1ncc(-c2cccc(F)c2)[nH]1 (stereo not given) | 0 | 4 | 21 | . | -3 | . | . | .
Cc1cc(S(=O)(=O)Nc2ccc(C(=O)N3CC(C)OC(C)C3)cc2)ccc1F (stereo not given) | 0 | -5 | 16 | -7 | 1 | . | . | .
Cc1ccc(-c2nnc(NCc3nc4ccccc4[nH]3)c3ccccc23)cc1S(=O)(=O)N(C)C | 13* | 2 | -1 | 21 | -8 | 24* | 4 | 16
C[C@@H]1CN([C@H](C)CO)C(=O)CCCn2cc(nn2)CO[C@H]1CN(C)C(=O)Nc1ccc2c(c1)OCO2 | 0 | 2 | -13 | . | 1 | . | . | .
Cc1sc(-c2ccccn2)nc1OC(=O)c1ccc(Cl)c(Cl)c1 | 14* | 3 | 5 | -3 | -1 | 3 | 2 | 0
CN(Cc1cc(Cl)cc(Cl)c1)[C@H]1C[C@H]2c3[nH]c4ccccc4c3CCN2C(=O)[C@H]1CO | 62* | -31 | 2 | . | -1 | 106* | -3 | 86*
Cn1c(CCCOc2ccc(Cl)cc2Cl)nnc1SCC(=O)Nc1cccc(F)c1 | 6.8* | 7 | 3 | -10 | 1 | 34* | -5 | 41*
N#CCCN(CCC#N)S(=O)(=O)c1ccc(C(=O)Nc2nc(-c3ccccc3)c(C(=O)c3ccccc3)s2)cc1 | 0 | 8 | -9 | -3 | 3 | . | . | .
O=S(=O)(/N=C(/Nc1cccc2ccccc12)c1ccccc1)c1ccccc1 | 0 | 1 | 18 | 7 | 1 | . | . | .
Clc1ccc2[nH]c3c(c2c1)CCc1cn[nH]c1-3 | 32* | 8 | 32 | -7 | 1 | 28* | 5 | 100*
NS(=O)(=O)c1cccc(NC(=O)COc2ncnc3c2cnn3-c2ccccc2)c1 | 0 | -3 | -9 | 39 | -3 | . | . | .
O=C(Cc1nc2ccccc2[nH]1)c1ccc(Cl)cc1 | 1 | -3 | 10 | 0 | -2 | . | . | .
O=C(CCC(=O)Nc1ccc(Cl)cc1Cl)NNC(=O)Nc1ccccc1 | 13* | -1 | 0 | 42 | 2 | 26* | 0 | 6
COc1cccc(COC(=O)CSCC(=O)Nc2ccc(C)cc2)c1OC | 0 | -2 | 0 | . | -1 | . | . | .
SMILES | TbMetRS inhib | MT1-MMP act inh | SKN-1 block | Arr AP2 block | Rin1 Abl inh | Tb MetRS conf | Jurkat tox | Tb MetRS inh FP
c1ccc2c3c([nH]c2c1)-c1[nH]ncc1CC3 | 16* | 8 | 15 | 1 | 2 | 19* | 2 | 22*
Nc1ccc(-c2nc3cc(N)ccc3s2)cc1 | -1 | 3 | -5 | 24 | -2 | . | . | .
COc1cc(CNc2nc3ccccc3[nH]2)cc(OC)c1OC | 16* | 10 | -1 | 6 | 4 | 32* | 11 | 9
Cc1cc(C)c(CN2CCC(N3CCC(C(=O)NCC4CCCO4)CC3)CC2)cc1C (stereo not given) | 0 | 2 | 14 | 1 | -1 | . | . | .
CCOC(=O)N1CCN(C(c2ccnc3ccccc23)c2nnnn2-c2ccc3c(c2)OCCO3)CC1 (stereo not given) | 0 | -8 | 19 | . | . | . | . | .
COc1cc(C2C(C#N)=C(N)Oc3cc(N(C)C)ccc32)cc2c1OCO2 (stereo not given) | 19* | -326 | 5 | 28 | 0 | 2 | 82* | 7
O=C(NCc1nc2ccccc2[nH]1)c1cccc(S(=O)(=O)N2CCOCC2)c1 | 65* | 2 | 14 | 4 | 1 | 94* | 7 | 58*
O=C(NCc1ccc(F)cc1)c1cc(C2CCCN(C(=O)c3ccc4ccccc4c3)C2)on1 (stereo not given) | 0 | -4 | -1 | . | -1 | . | . | .
CCOC(=O)N1CCC(Nc2c(Nc3ccc(F)cc3)c(=O)c2=O)CC1 | 36* | 1 | -10 | -3 | 4 | 77* | 12 | 40*
CCCN1C2CCCC1CC(NC(=O)c1ccc(Br)cc1)C2 (stereo not given) | -1 | 1 | -15 | -10 | 1 | . | . | .
Fc1ccc2[nH]c3c(N4CCc5ccccc5C4)ncnc3c2c1 | 58* | 3 | 12 | . | -2 | 14* | 50* | 13
COc1cc2c(cc1OC)CN(c1ccc([N+](=O)[O-])cc1C#N)CC2 | 11* | -2 | 7 | 11 | -2 | 19* | 19* | 8
CC(=O)c1c[nH]c(C(=O)NCc2cccc(C(F)(F)F)c2)c1 | 92* | 6 | -13 | 24 | 0 | 94* | 0 | 78*
CC(C)(C)S(=O)(=O)N1C[C@H]2CC/C=C\C/C(c3ccccc3)=C\2[C@@H]1CCO | -1 | -3 | -5 | 8 | -1 | . | . | .
Cc1ccc(S(=O)(=O)N2C3CCCCC3O[C@H]2CC(=O)OCc2ccccc2)cc1 (stereo not given in full) | 0 | -2 | 14 | . | . | . | . | .
Cc1ccc2cc(CCNC(=O)C(=O)c3c(C)[nH]c4ccccc34)c(=O)[nH]c2c1 | 13* | -3 | 1 | -10 | 0 | 31* | 5 | 4
CCn1cnc2cc(NCc3cccc(OC)c3O)ccc21 | 18* | 2 | 10 | 9 | 7 | 36* | 4 | 15
